Results: ChEMBL document CHEMBL1143323, “Oxidosqualene cyclase from Saccharomyces cerevisiae, Trypanosoma cruzi, Pneumocystis carinii and Arabidopsis thaliana expressed in yeast: a model for the development of novel antiparasitic agents” (Bioorg Med Chem Lett, 2009)

Experiments:
Lanosterol synthase ERG7 = biological target: T1, Lanosterol synthase ERG7 (Saccharomyces cerevisiae S288c, UniProt P38604); experiment: Inhibition of yeast OSC expressed in Saccharomyces cerevisiae SMY8
T1 sequence (P38604 whole entry): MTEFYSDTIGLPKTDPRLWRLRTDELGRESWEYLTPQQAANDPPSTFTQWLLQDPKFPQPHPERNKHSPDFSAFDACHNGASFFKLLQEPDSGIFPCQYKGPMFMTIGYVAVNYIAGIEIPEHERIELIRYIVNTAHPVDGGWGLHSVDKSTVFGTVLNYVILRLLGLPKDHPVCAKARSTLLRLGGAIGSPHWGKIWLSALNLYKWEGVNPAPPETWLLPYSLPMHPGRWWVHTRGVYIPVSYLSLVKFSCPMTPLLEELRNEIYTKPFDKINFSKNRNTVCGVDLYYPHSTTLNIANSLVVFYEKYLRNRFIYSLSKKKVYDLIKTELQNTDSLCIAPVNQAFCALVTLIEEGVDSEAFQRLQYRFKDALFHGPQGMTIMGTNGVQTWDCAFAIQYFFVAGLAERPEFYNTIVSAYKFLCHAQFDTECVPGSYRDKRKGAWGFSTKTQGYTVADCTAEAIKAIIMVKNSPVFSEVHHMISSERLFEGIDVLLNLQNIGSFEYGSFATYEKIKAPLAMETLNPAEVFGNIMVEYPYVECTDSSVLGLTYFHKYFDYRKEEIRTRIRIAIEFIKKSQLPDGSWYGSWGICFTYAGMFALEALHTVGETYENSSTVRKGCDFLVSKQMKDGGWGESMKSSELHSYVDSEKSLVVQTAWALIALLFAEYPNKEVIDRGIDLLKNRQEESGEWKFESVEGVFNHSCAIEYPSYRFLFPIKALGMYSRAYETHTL
Outline: (§1)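 Cell-free homogenates of recombinant OSC-defective S. cerevisiae SMY8 strains, each expressing one OSC: lanosterol cyclase from S. cerevisiae, T. cruzi or P. carinii, or cycloartenol cyclase from A. thaliana. Cyclase activity was measured in homogenates with inhibitor present and IC50 derived. Values are means of two separate experiments, each with duplicate incubations; maximum deviation from the mean under 10%.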

Cycloartenol synthase = Cycloartenol synthase (Arabidopsis thaliana, UniProt P38605); experiment: Inhibition of Arabidopsis thaliana cycloartenol synthase expressed in Saccharomyces cerevisiae SMY8; outline: as §1
Sequence of Cycloartenol synthase (P38605 whole entry): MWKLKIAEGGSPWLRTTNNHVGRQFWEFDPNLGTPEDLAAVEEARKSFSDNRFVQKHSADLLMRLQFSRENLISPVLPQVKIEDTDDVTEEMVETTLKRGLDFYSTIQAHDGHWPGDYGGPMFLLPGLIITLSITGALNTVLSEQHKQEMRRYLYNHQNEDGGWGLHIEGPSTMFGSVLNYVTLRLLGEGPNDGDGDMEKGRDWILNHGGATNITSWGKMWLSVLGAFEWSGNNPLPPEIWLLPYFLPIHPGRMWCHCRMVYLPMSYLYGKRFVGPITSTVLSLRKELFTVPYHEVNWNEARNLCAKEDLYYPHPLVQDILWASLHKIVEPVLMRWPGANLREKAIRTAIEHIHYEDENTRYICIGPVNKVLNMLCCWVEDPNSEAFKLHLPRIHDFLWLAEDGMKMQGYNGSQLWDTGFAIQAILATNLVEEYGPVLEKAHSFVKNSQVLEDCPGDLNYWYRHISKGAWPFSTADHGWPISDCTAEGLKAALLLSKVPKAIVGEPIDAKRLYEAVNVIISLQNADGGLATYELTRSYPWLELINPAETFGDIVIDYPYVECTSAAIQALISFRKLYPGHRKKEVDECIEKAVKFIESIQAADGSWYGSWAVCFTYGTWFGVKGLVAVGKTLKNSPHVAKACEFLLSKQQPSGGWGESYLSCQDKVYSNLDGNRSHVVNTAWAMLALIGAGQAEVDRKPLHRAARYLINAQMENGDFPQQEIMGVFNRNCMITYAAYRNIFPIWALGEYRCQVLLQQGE

[1] = Inhibition of Pneumocystis carinii OSC expressed in Saccharomyces cerevisiae SMY8; outline: as §1
Lanosterol synthase = biological target: T2, Lanosterol synthase (Homo sapiens, UniProt P48449); experiment: Inhibition of human OSC expressed in Saccharomyces cerevisiae SMY8
T2 sequence (P48449 whole entry): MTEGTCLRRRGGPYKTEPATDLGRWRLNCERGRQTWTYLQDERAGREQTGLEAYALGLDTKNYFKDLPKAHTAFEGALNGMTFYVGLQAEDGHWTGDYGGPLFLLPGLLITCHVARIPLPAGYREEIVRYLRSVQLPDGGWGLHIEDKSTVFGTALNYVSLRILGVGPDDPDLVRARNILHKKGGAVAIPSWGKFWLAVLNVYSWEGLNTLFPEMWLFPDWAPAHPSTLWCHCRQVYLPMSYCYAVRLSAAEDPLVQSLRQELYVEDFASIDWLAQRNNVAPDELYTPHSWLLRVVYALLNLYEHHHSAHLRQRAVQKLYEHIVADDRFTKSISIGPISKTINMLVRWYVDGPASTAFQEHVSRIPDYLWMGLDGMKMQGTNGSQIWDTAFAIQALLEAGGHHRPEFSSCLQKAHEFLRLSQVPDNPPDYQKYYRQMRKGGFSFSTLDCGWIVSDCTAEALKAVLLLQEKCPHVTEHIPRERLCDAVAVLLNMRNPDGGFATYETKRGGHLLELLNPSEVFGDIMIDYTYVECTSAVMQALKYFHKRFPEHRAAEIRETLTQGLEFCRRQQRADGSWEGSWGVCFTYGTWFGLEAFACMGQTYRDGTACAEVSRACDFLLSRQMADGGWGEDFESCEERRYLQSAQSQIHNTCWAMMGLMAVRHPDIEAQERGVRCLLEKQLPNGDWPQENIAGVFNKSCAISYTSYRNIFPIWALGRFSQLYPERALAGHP

[2] = Inhibition of Trypanosoma cruzi OSC expressed in Saccharomyces cerevisiae SMY8; outline: as §1
[3] = Selectivity ratio of IC50 for human OSC to IC50 for Pneumocystis carinii OSC

SMILES | IC50 (Lanosterol synthase ERG7) | IC50 (Cycloartenol synthase) | IC50 [1] | IC50 (Lanosterol synthase) | Ratio IC50 [3] | IC50 [2]
C=CCN(C)CCCCCCOc1ccc(-c2nsc3cc(Br)ccc23)cc1 | 280 nM | 10000 nM | 550 nM | 20300 nM | 40 | > 5000 nM
Brc1ccc(-c2nsc3cc(CCCCCN4CCOCC4)ccc23)cc1 | 400 nM | 650 nM | 50 nM | 100 nM |  | 1100 nM
CCN(CC)C(C)(C)CCCC[C@H]1CC[C@H](N(C)S(=O)(=O)c2ccc(C(F)(F)F)cc2)CC1 | 7000 nM | 4100 nM | 1000 nM | 4930 nM |  | > 100000 nM
C=CCN(C)CCCCCCOc1ccc(C(=O)c2ccc(Br)cc2)c(F)c1 | 210 nM | 1750 nM | 340 nM |  |  | 900 nM
C=CCN(C)CCCCC[C@H]1CC[C@H](N(C)S(=O)(=O)c2ccc(C(F)(F)F)cc2)CC1 | 300 nM | 440 nM | 120 nM | 100 nM |  | 300 nM
CCN(CCO)CCCC#Cc1ccc2c(-c3ccc(Br)cc3)nsc2c1 | 5000 nM | 1700 nM | 2250 nM | 230 nM |  | > 10000 nM
CCN(CCO)CCCCOc1ccc2c(-c3ccc(Br)cc3)nsc2c1 | 700 nM | 2300 nM | 50 nM | 520 nM | 10 | 6500 nM
C=CCN(C)C/C=C/COc1ccc2c(-c3ccc(Br)cc3)coc2c1 | 210 nM | 3000 nM | 1200 nM | 90000 nM |  | 
CCN(CC)C1(CCCC[C@H]2CC[C@H](N(C)S(=O)(=O)c3ccc(C(F)(F)F)cc3)CC2)CC1 | 500 nM | 320 nM | 1300 nM | 440 nM |  | 400 nM
C=CCN(C)CCCCC[C@H]1CC[C@H](N(C)C(=O)Oc2ccc(C(F)(F)F)cc2)CC1 | 50 nM | 1000 nM | 340 nM | 140 nM |  | 70 nM
CCN(CCO)CCCCC[C@H]1CC[C@H](N(C)C(=O)Oc2ccc(Cl)cc2)CC1 | 100 nM | 700 nM | 2500 nM | 4120 nM |  | 2000 nM
C=CCN(C)Cc1ccc(-c2ccc(C(=O)c3ccc(Br)cc3)cc2)cc1 | 320 nM | 250 nM | 50 nM | 250 nM | 5 | 600 nM

More lines, main results first:

IC50 (Lanosterol synthase ERG7) | IC50 (Cycloartenol synthase) | IC50 [1] | IC50 (Lanosterol synthase) | Ratio IC50 [3] | SMILES | IC50 [2]
1500 nM | 1500 nM | 400 nM | 720 nM |  | CN([C@H]1CC[C@H](CCCCCN(CCO)CCO)CC1)S(=O)(=O)c1ccc(C(F)(F)F)cc1 | 2700 nM
70 nM | 950 nM | 230 nM | 160 nM |  | C=CCN(C)CCCCCCOc1ccc2c(-c3ccc(Br)cc3)nsc2c1 | 340 nM
290 nM | 2600 nM | > 5000 nM | 2300 nM |  | C=CCN(C)CCCCCCOc1ccc2c(-c3ccc(Br)cc3)nn(C)c2c1 | 3000 nM
180 nM | 260 nM | 200 nM | 270 nM |  | CN(C/C=C/COc1ccc(C(=O)c2ccc(Br)cc2)cc1)C1CC1 | 1500 nM
670 nM | 2500 nM | > 5000 nM | 1150 nM |  | O=C(c1ccc(Cl)cc1)N1CCC(=Cc2ccc(C3=NCCO3)cc2)CC1 | > 5000 nM
> 100000 nM | 2000 nM | > 100000 nM | > 10000 nM |  | CCN(CC)C(=O)CCCC[C@H]1CC[C@H](N(C)S(=O)(=O)c2ccc(C(F)(F)F)cc2)CC1 | > 100000 nM
300 nM | 550 nM | 800 nM | 4600 nM |  | CCN(CC#Cc1ccc2c(-c3ccc(Br)cc3)nsc2c1)CCO | 2300 nM
700 nM | 70 nM | 200 nM | 260 nM |  | C=CCN(C)CCCCOc1ccc2c(-c3ccc(Br)cc3)nsc2c1 | 250 nM
2200 nM | 1250 nM | 1000 nM | 11500 nM |  | CCN(CCO)C(C)(C)C#Cc1ccc2c(-c3ccc(Br)cc3)nsc2c1 | 4200 nM
600 nM | 480 nM | 70 nM | 120 nM |  | Brc1ccc(-c2nsc3cc(OCCCCN4CCOCC4)ccc23)cc1 | 1100 nM
100000 nM | 800 nM |  | > 1000 nM |  | CC(=O)N(CCO)CCCCOc1ccc2c(-c3ccc(Br)cc3)nsc2c1 | 5500 nM
3600 nM | 1000 nM | 600 nM | 2440 nM |  | CCN(CC)CCCCC[C@H]1CC[C@H](N(C)S(=O)(=O)c2ccc(C(F)(F)F)cc2)CC1 | 2400 nM
270 nM | 3000 nM |  | 450 nM |  | CCN(CCO)CCCCC[C@H]1CC[C@H](N(C)S(=O)(=O)c2ccc(C(F)(F)F)cc2)CC1 | 1600 nM
